From ChEMBL document CHEMBL1240491, “In vitro anticancer screening and radiosensitizing evaluation of some new quinolines and pyrimido[4,5-b]quinolines bearing a sulfonamide moiety” (Eur J Med Chem, 2010)

Key:
MCF7 [1] = experiment: Anticancer activity against human MCF7 cells assessed as survival fraction at 10 uM after 48 hrs by SRB assay; assay type: functional
How it was run: (§1)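 Unirradiated MCF7 monolayers attached for 24 h after plating at 10⁴ cells/well, then exposed to a range of compound concentrations (dissolved in DMSO) with replicate wells per concentration. Incubated 48 h at 37 °C under 5% CO₂. Sulforhodamine B assay: fixation, 30 min 0.4% SRB/1% acetic acid, four acid washes, Tris-EDTA elution, colorimetric reading. Surviving fraction given as mean ± standard error.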

MCF7 [2] = experiment: Anticancer activity against human MCF7 cells assessed as survival fraction at 25 uM after 48 hrs by SRB assay; assay type: functional; how it was run: as §1
MCF7 [3] = experiment: Anticancer activity against human MCF7 cells assessed as survival fraction at 50 uM after 48 hrs by SRB assay; assay type: functional; how it was run: as §1
MCF7 [4] = experiment: Anticancer activity against human MCF7 cells assessed as survival fraction at 100 uM after 48 hrs by SRB assay; assay type: functional; how it was run: as §1
MCF7 [5] = experiment: Anticancer activity against human MCF7 cells assessed as survival fraction after 48 hrs by SRB assay; assay type: functional, cell-based; conditions: MCF7, 48 h; how it was run: as §1
MCF7 [6] = experiment: Anticancer activity against 8 Gy irradiated human MCF7 cells assessed as survival fraction at 10 uM after 48 hrs by SRB assay; assay type: functional
How it was run: (§2)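 MCF7 cells seeded at 10⁴ cells/well for 24 h, then given test compound (DMSO solution; 10, 25, 50 or 100 in the concentration series) plus a single 8 Gy γ-irradiation. Incubated 48 h, 37 °C, 5% CO₂. SRB readout: fix, stain 30 min with 0.4% SRB in 1% acetic acid, wash, solubilize in Tris-EDTA, read on ELISA reader. Surviving fraction is the mean of three values ± SE.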

MCF7 [7] = experiment: Anticancer activity against 8 Gy irradiated human MCF7 cells assessed as survival fraction at 25 uM after 48 hrs by SRB assay; assay type: functional; how it was run: as §2
MCF7 [8] = experiment: Anticancer activity against 8 Gy irradiated human MCF7 cells assessed as survival fraction at 50 uM after 48 hrs by SRB assay; assay type: functional; how it was run: as §2
MCF7 [9] = experiment: Anticancer activity against 8 Gy irradiated human MCF7 cells assessed as survival fraction at 100 uM after 48 hrs by SRB assay; assay type: functional; how it was run: as §2
MCF7 [10] = experiment: Anticancer activity against 8 Gy irradiated human MCF7 cells assessed as survival fraction after 48 hrs by SRB assay; assay type: functional, cell-based; conditions: MCF7, light or radiation study; how it was run: as §2

| SMILES | Activity (MCF7 [1]) | Activity (MCF7 [2]) | Activity (MCF7 [3]) | Activity (MCF7 [4]) | IC50 (MCF7 [5]) | Activity (MCF7 [6]) | Activity (MCF7 [7]) | Activity (MCF7 [8]) | Activity (MCF7 [9]) | IC50 (MCF7 [10]) |
| --- | --- | --- | --- | --- | --- | --- | --- | --- | --- | --- |
| CC1(C)CC(=O)C2=C(C1)N(c1ccc(S(N)(=O)=O)cc1)c1ncnc(NN)c1C2c1ccc(Cl)cc1 (stereo not drawn) | 0.94 | 0.788 | 0.672 | 0.358 | 76 µM |  |  |  |  |  |
| CC1(C)CC(=O)C2=C(C1)N(c1ccc(S(N)(=O)=O)cc1)C(N)=C(C#N)C2c1ccc(Cl)cc1 (stereo not drawn) | 0.915 | 0.612 | 0.429 | 0.484 | 72.9 µM |  |  |  |  |  |
| CC1(C)CC(=O)C2=C(C1)N(c1ccc(S(N)(=O)=O)cc1)c1nc[nH]c(=O)c1C2c1ccc(Cl)cc1 (stereo not drawn) | 0.891 | 0.676 | 0.499 | 0.468 | 76.8 µM |  |  |  |  |  |
| CC(=O)NC1=C(C#N)C(c2ccc(Cl)cc2)C2=C(CC(C)(C)CC2=O)N1c1ccc(S(N)(=O)=O)cc1 (stereo not drawn) | 0.948 | 0.779 | 0.446 | 0.324 | 64.5 µM | 0.427 | 0.503 | 0.31 | 0.137 | 33.1 µM |
| CC(=O)N(C(C)=O)C1=C(C#N)C(c2ccc(Cl)cc2)C2=C(CC(C)(C)CC2=O)N1c1ccc(S(N)(=O)=O)cc1 (stereo not drawn) | 0.895 | 0.773 | 0.504 | 0.414 | 72.1 µM |  |  |  |  |  |
| Cc1nc2c(c(=O)[nH]1)C(c1ccc(Cl)cc1)C1=C(CC(C)(C)CC1=O)N2c1ccc(S(N)(=O)=O)cc1 (stereo not drawn) | 0.976 | 0.721 | 0.45 | 0.557 | 85.9 µM |  |  |  |  |  |
| CC1(C)CC(=O)C2=C(C1)N(c1ccc(S(N)(=O)=O)cc1)c1ncnc(N)c1C2c1ccc(Cl)cc1 (stereo not drawn) | 0.886 | 0.612 | 0.495 | 0.602 | 96.6 µM |  |  |  |  |  |
| CCO/C=N/C1=C(C#N)C(c2ccc(Cl)cc2)C2=C(CC(C)(C)CC2=O)N1c1ccc(S(N)(=O)=O)cc1 (stereo not drawn) | 0.803 | 0.551 | 0.498 | 0.607 | 97.2 µM |  |  |  |  |  |
| CC1(C)CC(=O)C2=C(C1)N(c1ccc(S(N)(=O)=O)cc1)C(NC(=O)CCl)=C(C#N)C2c1ccc(Cl)cc1 (stereo not drawn) | 0.986 | 0.736 | 0.523 | 0.502 | 84.3 µM |  |  |  |  |  |
| CC1(C)CC(=O)C2=C(C1)N(c1ccc(S(N)(=O)=O)cc1)c1nc(CCl)[nH]c(=O)c1C2c1ccc(Cl)cc1 (stereo not drawn) | 0.914 | 0.775 | 0.731 | 0.625 | > 100 µM |  |  |  |  |  |
| CC1(C)CC(=O)C2=C(C1)N(c1ccc(S(N)(=O)=O)cc1)c1nc(CC#N)[nH]c(=O)c1C2c1ccc(Cl)cc1 (stereo not drawn) | 0.971 | 0.901 | 0.774 | 0.525 | > 100 µM |  |  |  |  |  |
| CCNC(=S)NC1=C(C#N)C(c2ccc(Cl)cc2)C2=C(CC(C)(C)CC2=O)N1c1ccc(S(N)(=O)=O)cc1 (stereo not drawn) | 0.916 | 0.837 | 0.594 | 0.561 | 99.6 µM |  |  |  |  |  |
| CC1(C)CC(=O)C2=C(C1)N(c1ccc(S(N)(=O)=O)cc1)C(N1C(=O)CCC1=O)=C(C#N)C2c1ccc(Cl)cc1 (stereo not drawn) | 0.93 | 0.813 | 0.584 | 0.549 | 95.2 µM |  |  |  |  |  |
| CC1(C)CC(=O)C2=C(C1)N(c1ccc(S(N)(=O)=O)cc1)C(N)=C(C(N)=O)C2c1ccc(Cl)cc1 (stereo not drawn) | 0.922 | 0.662 | 0.445 | 0.452 | 71.9 µM | 0.653 | 0.517 | 0.281 | 0.282 | 44.4 µM |
| CC1(C)CC(=O)C2=C(C1)N(c1ccc(S(N)(=O)=O)cc1)C(N)=C(C1=NCCN1)C2c1ccc(Cl)cc1 (stereo not drawn) | 0.939 | 0.763 | 0.568 | 0.621 | > 100 µM |  |  |  |  |  |
| CC(=O)CC(=O)NC1=C(C#N)C(c2ccc(Cl)cc2)C2=C(CC(C)(C)CC2=O)N1c1ccc(S(N)(=O)=O)cc1 (stereo not drawn) | 0.897 | 0.82 | 0.648 | 0.549 | > 100 µM |  |  |  |  |  |
| CC1(C)CC(=O)C2=C(C1)N(c1ccc(S(N)(=O)=O)cc1)c1nc[nH]c(=S)c1C2c1ccc(Cl)cc1 (stereo not drawn) | 0.927 | 0.91 | 0.884 | 0.814 | > 100 µM |  |  |  |  |  |
| CC1(C)CC(=O)C2=C(C1)N(c1ccc(S(N)(=O)=O)cc1)c1ncnc(Cl)c1C2c1ccc(Cl)cc1 (stereo not drawn) | 0.843 | 0.696 | 0.476 | 0.546 | 86.5 µM |  |  |  |  |  |
| CCOC(=O)Cn1cnc2c(c1=O)C(c1ccc(Cl)cc1)C1=C(CC(C)(C)CC1=O)N2c1ccc(S(N)(=O)=O)cc1 (stereo not drawn) | 0.954 | 0.88 | 0.653 | 0.563 | > 100 µM |  |  |  |  |  |
| CC1(C)CC(=O)C2=C(C1)N(c1ccc(S(N)(=O)=O)cc1)c1ncnc(N=C=S)c1C2c1ccc(Cl)cc1 (stereo not drawn) | 0.972 | 0.721 | 0.419 | 0.515 | 79.6 µM |  |  |  |  |  |
| COc1cccc2c1C(=O)c1c(O)c3c(c(O)c1C2=O)C[C@@](O)(C(=O)CO)C[C@@H]3O[C@H]1C[C@H](N)[C@H](O)[C@H](C)O1 [DOXORUBICIN] | 0.721 |  | 0.461 | 0.494 |  |  |  |  |  |  |
